Bioassay records: PubChem BioAssay, several laboratories
TbHK1 inh: blocks Trypanosoma brucei hexokinase 1 activity | recombinant TbHK1, G6PDH-coupled NADH A340 | inhibition, % at 10 µM | actives 0.11% (n = 220,000);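 active = inhibition of 50% or more in the single-dose primary screen; inactive = inhibition below 50%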
HSV augment: increases HSV replication in cells | HSV replication augmentation in cells, fold increase | maximum fold increase | AID 1956 | actives 0.005% (n = 220,000); in the data active = maximum fold increase above about 1.5; inconclusive = no clear call, values can overlap the other calls; tested in PC3 cells
Dynein cargo inh: dynein cargo transport inhibition | 3617.4 mouse cells, GR-EGFP nuclear translocation imaging; test concentration mostly 20 µM; stimulated with dexamethasone, 1 µM; active compounds read low | z-score, hits read low | actives 0.47% (n = 220,000) | AID 1381;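 active = plate z-score of nuclear minus cytoplasmic receptor signal below a set negative limit, without overly bright fluorescence or cell loss, cut at about -3.5 in these data, passing the limit was not always enough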;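 also: z-score of nuclear minus cytoplasmic ring GR-EGFP intensity difference per well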
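Buffer or medium: tet-free medium with charcoal-stripped serum / Also added: dexamethasone agonist, 1.0 µM final, for 30 min / Timing: induction 48 h, compound 1 h, agonist 30 min / Measured by: high-content fluorescence imaging after fixation / Read-out: nuclear-to-cytoplasmic GR-EGFP distribution per well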
HKDC1 inhibitor: HKDC1 (human) hexokinase inhibition. actives 0.16% (n = 340,000). recombinant HKDC1, G6PDH/diaphorase resazurin coupled fluorescence. Q2TB90. AID 493160. inhibition, % at 20 µM;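 active = inhibition above about 35% when tested at 20 µM, limit read from the data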;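 also: plate controls were DMSO wells with enzyme for no effect and DMSO wells lacking enzyme for full effect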
Target sequence (Q2TB90 whole entry, looked up): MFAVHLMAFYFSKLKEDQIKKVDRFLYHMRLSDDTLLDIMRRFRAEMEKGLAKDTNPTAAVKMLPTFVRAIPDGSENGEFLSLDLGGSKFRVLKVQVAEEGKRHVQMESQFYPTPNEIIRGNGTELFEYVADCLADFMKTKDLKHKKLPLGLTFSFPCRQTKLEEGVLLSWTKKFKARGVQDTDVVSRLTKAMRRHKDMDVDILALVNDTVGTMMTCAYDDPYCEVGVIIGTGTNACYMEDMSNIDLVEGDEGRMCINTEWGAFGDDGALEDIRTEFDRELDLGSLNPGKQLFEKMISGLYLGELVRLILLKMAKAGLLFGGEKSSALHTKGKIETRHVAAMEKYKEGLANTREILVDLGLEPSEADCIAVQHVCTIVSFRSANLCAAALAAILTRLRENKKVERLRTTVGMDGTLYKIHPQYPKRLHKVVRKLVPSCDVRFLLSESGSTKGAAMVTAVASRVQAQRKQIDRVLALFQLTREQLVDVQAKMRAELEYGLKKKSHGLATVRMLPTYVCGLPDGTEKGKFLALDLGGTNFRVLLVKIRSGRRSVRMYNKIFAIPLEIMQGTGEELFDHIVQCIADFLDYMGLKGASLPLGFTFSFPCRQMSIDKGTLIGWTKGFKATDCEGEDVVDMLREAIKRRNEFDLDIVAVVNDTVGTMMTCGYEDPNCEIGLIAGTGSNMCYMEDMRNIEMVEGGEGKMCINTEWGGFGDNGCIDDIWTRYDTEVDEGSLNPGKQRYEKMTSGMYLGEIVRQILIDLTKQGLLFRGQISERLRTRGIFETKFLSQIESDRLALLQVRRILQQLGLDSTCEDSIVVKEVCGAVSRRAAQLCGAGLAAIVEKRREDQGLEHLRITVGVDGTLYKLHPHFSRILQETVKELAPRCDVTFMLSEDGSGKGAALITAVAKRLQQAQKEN
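Assay system: in-house recombinant HK5 (HKDC1) enzyme. Input: HKDC1 at 5 µg/mL. Medium: Tris pH 8.0 buffer with MgCl2, Tween-20, BSA, BME. Dosing: single 20 µM dose. Schedule: 90 min reaction incubation at room temperature, dark. Signal: resazurin-to-resorufin fluorescence via G6PDH and diaphorase coupling, 525/613 nm. Controls: DMSO-enzyme wells negative, buffer-substituted wells positive.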
Autophagy mod: modulators of autophagy; MEF GFP-LC3 puncta imaging; test concentration mostly 10 µM; calls only at 10 µM (by protocol); actives 0.98% (n = 190,000); AID 463193;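 active = percentage of spot-positive cells more than 3 SD above its plate mean, without a fluorescence outlier flag or 80% toxicity; inconclusive = no clear call, values can overlap the other calls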;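 also: spot-positive cell cutoff set from DMSO-treated cells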
PERK inhibitor: human PERK inhibition, primary cell-based screen. actives 0.17% (n = 220,000). Q9NZJ5. inhibition, % at 5.6 µM. CHO PERK-DD fusion, SEAP luminescence translation reporter;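 active = inhibition above the mean inhibition of all tested compounds plus 3 SD, set separately per screening campaign, cut at about 2.9% in these data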;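 also: PERK kinase domain activated by AP20187 dimerizer at 100 nM; 0% = DMSO with dimerizer and 100% = rapamycin at 8.4 µM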
Active calls of the source: *; i = inactive; ? = inconclusive; nt = no result shown; + = active, no number. Rows were chosen to be rich in hits. Some 1.2% of all compounds tested hit in one or more screens of this group.

SMILES | TbHK1 inh | HSV augment | Dynein cargo inh | HKDC1 inhibitor | Autophagy mod | PERK inhibitor
Cc1ccc(C2C(C#N)=C(N)Oc3cc(N)ccc32)cc1 (configuration not stated) | nt | nt | nt | -2 | nt | nt
O=C1ON=C(c2ccccc2)/C1=C/c1ccc(OS(=O)(=O)c2ccccc2)cc1 | 3 | i | -4* | 12 | i | 1
COc1cc(NS(=O)(=O)c2ccc(NC(=S)NC(=O)c3ccc(F)c(F)c3)cc2)nc(OC)n1 | nt | nt | nt | 3 | nt | nt
CCCCOc1ccc(C(=O)C(CN2CCOCC2)c2ccccc2)cc1 (configuration not stated) | -12 | i | -2.3 | 0 | + | 0
O=C(c1ccc([N+](=O)[O-])cc1)N(Cc1ccc(Cl)cc1)N1C(=O)CCCC1=O | 0 | i | -1.7 | -5 | + | 0
C(=N\NC1=Nc2cccc3cccc1c23)/c1ccccc1 | -2 | i | -0.044 | 13 | i | 0
CC(C)CN1CC(Br)C(=O)NC1=O (configuration not stated) | nt | nt | nt | -5 | nt | nt
CCCCn1c(N)c(N(CCOC)C(=O)c2nn(CC)c(=O)c3ccccc23)c(=O)[nH]c1=O | nt | nt | nt | -5 | nt | nt
Cc1ccc(N2C(=O)N(CC(=O)N3c4ccccc4CC3C)C(=O)C2C)cc1 (configuration not stated) | nt | nt | nt | 0 | nt | nt
Cc1cccc(Nc2nc(N)nc(CCl)n2)c1C | -5 | i | 0.14 | -1 | nt | -2
N=c1n(CCN2CCCC2)c2ccccc2n1CC(O)c1ccc(Cl)c(Cl)c1 (configuration not stated) | 15 | i | 4 | 5 | + | -1
FC(F)(F)c1ccccc1NC(=S)N1CCc2ccccc2C1 | 4 | i | -0.92 | 0 | + | 0
CCN(CC)c1ccc2c(Cl)c(Br)c(=O)oc2c1 | 4 | nt | -1.7 | 22 | + | 0
CCOC(=O)c1c(C)[nH]c(C(=O)N/N=C/c2cccc(OC)c2)c1C | -4 | nt | 0.23 | -7 | i | 0
CC(=O)c1cccc(NC(=O)C(C)OC(=O)c2cccc(-n3cnnn3)c2)c1 (configuration not stated) | nt | nt | nt | -4 | nt | nt
CC(C(=O)c1ccc(Br)cc1)[n+]1cccc2ccccc21 (configuration not stated) | nt | nt | nt | 5 | nt | nt
COc1ccc(CN2CCN(Cc3cc4ccccc4o3)CC2CCO)cc1C (configuration not stated) | nt | nt | nt | 4 | nt | nt
O=C(CSc1ccc2nnc(-c3ccccn3)n2n1)NCc1ccco1 | -9 | i | 0.29 | 5 | + | 2
CC(c1ccccc1)C(NC(=O)OCC1c2ccccc2-c2ccccc21)C(=O)O (configuration not stated) | nt | nt | nt | -3 | nt | nt
CC1=C(C#N)c2nc(N)c(C#N)c(C)c2/C1=C\c1ccc(C)cc1 | -5 | i | 1.8 | nt | + | 1
O/N=C/c1ccc2cccc(O)c2n1 | -9 | i | -0.79 | -14 | nt | 3.7*
Cc1cccc(OC2CCN(Cc3nc(CC4CC4)no3)CC2)c1 | -9 | i | -0.0043 | -1 | i | 3.0*
S=c1nc(-c2ccc(Br)cc2)[nH]c2ccccc12 | -17 | i | 0.55 | -8 | nt | 3.0*
CCc1ccc(OCC(=O)N(C)C)c(Br)c1 | 1 | i | -0.64 | -3 | + | 1
O=[N+]([O-])c1ccccc1N(S(=O)(=O)c1ccccc1)S(=O)(=O)c1ccccc1 | nt | nt | nt | -5 | nt | nt
SMILES | TbHK1 inh | HSV augment | Dynein cargo inh | HKDC1 inhibitor | Autophagy mod | PERK inhibitor
O=C(c1ccccc1)C(CCC(CN1CCOCC1)C(=O)c1ccccc1)CN1CCOCC1 (configuration not stated) | -10 | i | -6.1* | 0 | i | -1
Oc1c(C(Nc2ccccn2)c2cccnc2)cc(Cl)c2cccnc12 (configuration not stated) | 10 | i | -0.14 | -24 | + | 0
CC(Oc1ccc(Cl)cc1Cl)C(=O)Nc1ccc(N2CCN(C)CC2)cc1 (configuration not stated) | 3 | i | 0.26 | 3 | + | -1
S=C(NCCN1CCOCC1)N/N=C/c1c2ccccc2cc2ccccc12 | -10 | i | 3.2 | -2 | + | -2
COc1ccc(C)cc1NC(=O)CN1CCN(S(=O)(=O)c2ccc3ccccc3c2)CC1 | nt | nt | nt | 0 | nt | nt
CN(C)CCNc1oc(COc2ccc(-c3ccccc3)cc2)nc1C#N | -1 | i | 3 | 4 | + | -1
CCN(c1ccccc1)S(=O)(=O)c1ccc(OC)c(NC(=O)CCc2nc3ccccc3c(=O)[nH]2)c1 | nt | nt | nt | -14 | nt | nt
CCCc1[nH]nc2c1C1(C(=O)N(C(C)C)c3ccccc31)C(C#N)=C(N)O2 (configuration not stated) | 7 | i | 0.23 | -8 | + | 0
CC1=C(C(N)=O)S(=O)(=O)c2ccccc21 | -3 | i | -0.14 | 0 | nt | 3.1*
O=C(C=Cc1cccc(O)c1)c1ccccc1O | nt | nt | nt | 17 | nt | nt
O=Cc1ccc(Sc2nnc(-c3ccccc3)o2)c([N+](=O)[O-])c1 | 37 | i | -2.2 | 43* | i | 0
CC(=O)C1=NN(c2ccccc2)C(c2cccs2)N1c1ccccc1 (configuration not stated) | -2 | 1.5* | -0.7 | nt | i | 1
O=C(Nc1ccccc1F)c1ccc(OCc2ccccc2)cc1 | 3 | nt | 1.8 | -11 | + | 1
CC(=O)N1c2ccccc2N(Cc2ccc(C)cc2C)C(=O)C1(C)C | -4 | i | -1 | -3 | + | nt
Cc1sc2ncnc(N=Nc3c(O)[nH]c4ccccc34)c2c1C | -19 | ? | 0.033 | 2 | i | 0
O=C(O)c1cccc(-n2sc3ccccc3c2=O)c1 | nt | nt | nt | 5 | nt | nt
CCn1c(=O)cc(SCC(=O)Nc2ccc(C)cn2)c2ccccc21 | -25 | i | -0.3 | -8 | + | 3
COc1ccc(CCNC(=O)C2CCN(S(=O)(=O)N3CC(C)CC(C)C3)CC2)cc1OC (configuration not stated) | 53* | i | 0.76 | -3 | i | -2
Cc1c(S(=O)(=O)N2CCCCC2)c(=O)n(C)c(=O)n1C | nt | nt | nt | -3 | nt | nt
COc1ccc(CCC(=O)OCC(=O)Nc2ccc(OC)c(OC)c2)cc1OC | nt | nt | nt | -1 | nt | nt
Cc1ccc(C(=O)NC(=S)NNS(=O)(=O)c2ccc(C)cc2)cc1 | 17 | i | 0.34 | -29 | i | -1
CN(CCCN1CCCCC1)C(=O)c1cc(COc2ccc(F)cc2F)on1 | nt | nt | nt | -2 | nt | nt
O=C(NCc1cccnc1)c1ccc(-c2ccc(Cl)cc2)o1 | -4 | i | -0.42 | 17 | i | 1
Cc1c(C(=O)O)sc2nc(/C=C/c3cccc(F)c3)[nH]c(=O)c12 | nt | nt | nt | 0 | nt | nt
Cc1nn(CC(=O)NCc2cccs2)c(=O)c2nn(-c3ccccc3)c(C)c12 | nt | nt | nt | 5 | nt | nt
